Assay results as given in ChEMBL document CHEMBL1255381, “Golgicide A reveals essential roles for GBF1 in Golgi assembly and function” (Nat Chem Biol, 2009).
Calls of active or inactive are those of the source. No cut-off for these calls is given here.

Tests used:
Format in all cases: cell-based
Details in all cases: Chlorocebus sabaeus
Vero [1] = test: Inhibition of Arf1 in african green monkey Vero cells assessed as giantin positive punctate structures in contact with Sec31-positive ER exit site at 10 ug/ml after 1 hr by immunofluorescence method
In short: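 Vero cells given BFA 10 μg/ml or compound 10 μM for 60 min, fixed, co-stained for giantin and ER exit site marker Sec31; giantin puncta relative to ERES scored by immunofluorescence.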

Vero [2] = test: Inhibition of Arf1 in african green monkey Vero cells assessed as rapid COPI redistribution from golgi at 10 ug/ml after 5 mins by immunofluorescence method
Vero [3] = test: Inhibition of GBF1 in african green monkey Vero cells assessed as tubule formation from trans golgi network and endosomes before its dispersal in african green monkey Vero cells at 10 uM after 1 hr by immunofluorescence method
Vero [4] = test: Inhibition of Arf1 in african green monkey Vero cells assessed as rapid AP-1 dispersal from golgi membranes at 10 ug/ml after 5 mins by immunofluorescence method
Vero [5] = test: Inhibition of Arf1 in african green monkey Vero cells assessed as punctate and diffuse distribution of cis-Golgi marker GM130 at 10 ug/ml after 1 hr by immunofluorescence method
Vero [6] = test: Inhibition of GBF1 QNV deleted mutant in african green monkey Vero cells assessed as effect on change in golgi morphology at 10 uM after 1 hr by immunofluorescence method
Vero [7] = test: Inhibition of Arf1 in african green monkey Vero cells expressing GBF1 QNV to AAA mutant assessed as effect on change in golgi morphology at 10 ug/ml after 1 hr by immunofluorescence method
Vero [8] = test: Inhibition of GBF1 in african green monkey Vero cells assessed as punctate and diffuse distribution of medial-Golgi marker giantin […] at 10 uM after 1 hr by immunofluorescence method
Vero [9] = test: Inhibition of Arf1 in african green monkey Vero cells assessed as tubule formation from trans golgi network and endosomes before its dispersal at 10 ug/ml after 1 hr by immunofluorescence method
Vero [10] = test: Inhibition of Arf1 in african green monkey Vero cells assessed as inhibition of StxB-SS retrogade transport from endosomes to TGN at 10 ug/ml by immunofluorescence method
Vero [11] = test: Inhibition of Arf1 in african green monkey Vero cells overexpressing BIG1 assessed as punctate and diffuse distribution of medial-Golgi marker giantin from golgi at 10 ug/ml after 1 hr by immunofluorescence method
Vero [12] = test: Restoration of Arf1-GTP levels in african green monkey Vero cells expressing GBF1-M832L mutant at 10 ug/ml after 1 hr
Vero [13] = test: Induction of GBF1 in african green monkey Vero cells assessed as punctate and diffuse distribution of cis-Golgi marker GM130 from TGN at 10 uM after 1 hr by immunofluorescence method
Vero [14] = test: Inhibition of GBF1 QNV to AAA mutant in african green monkey Vero cells assessed as effect on change in golgi morphology at 10 uM after 1 hr by immunofluorescence method
Vero [15] = test: Inhibition of GBF1 in african green monkey Vero cells assessed as inhibition of StxB-SS retrogade transport from endosomes to TGN at 10 uM by immunofluorescence method
Vero [16] = test: Inhibition of Arf1 in african green monkey Vero cells assessed as decrease in Arf1-GTP levels at 10 ug/ml after 1 hr
In short: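 Vero cells transduced with adenoviral Arf1-V5, alone or with GBF1-ML-HA; next day reseeded, then 45 min at 37°C with medium, BFA 10 µg/ml or compound 10 μM. Lysates pulled down with GGA3 VHS-GAT-GST on glutathione agarose, 30 min 4°C; Arf1-GTP by anti-V5 Western, band densitometry, duplicate experiments averaged.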

Vero [17] = test: Inhibition of Arf1 in african green monkey Vero cells expressing GBF1-M832L mutant assessed as inhibition of StxB-SS retrogade transport from endosomes to TGN in african green monkey Vero cells at 10 ug/ml by immunofluorescence method
Vero [18] = test: Inhibition of Arf1 in african green monkey Vero cells assessed as rapid GGA3 dispersal from trans golgi network at 10 ug/ml after 5 mins by immunofluorescence method
Vero [19] = test: Inhibition of Arf1 in african green monkey Vero cells expressing GBF1 QNV deleted mutant assessed as effect on change in golgi morphology at 10 ug/ml after 1 hr by immunofluorescence method
Vero [20] = test: Inhibition of Arf1 in african green monkey Vero cells assessed as punctate and diffuse distribution of medial-Golgi marker giantin at 10 ug/ml after 1 hr by immunofluorescence method

SMILES: C[C@H]1CCC/C=C/[C@@H]2C[C@H](O)C[C@H]2[C@H](O)/C=C/C(=O)O1
- inhibition (Vero [1]): Active
- inhibition (Vero [2]): Active
- inhibition (Vero [3]): inactive
- inhibition (Vero [4]): Active
- inhibition (Vero [5]): Active
- inhibition (Vero [6]): Active
- inhibition (Vero [7]): inactive
- inhibition (Vero [8]): Active
- inhibition (Vero [9]): Active
- inhibition (Vero [10]): Active
- inhibition (Vero [11]): inactive
- Activity (Vero [12]): inactive
- Activity (Vero [13]): Active
- inhibition (Vero [14]): Active
- inhibition (Vero [15]): Active
- inhibition (Vero [16]): Active
- inhibition (Vero [17]): inactive
- inhibition (Vero [18]): Active
- inhibition (Vero [19]): inactive
- inhibition (Vero [20]): Active
